How the values were obtained:
[1] = molecular target: T1, 5-hydroxytryptamine receptor 1A (Rattus norvegicus, UniProt P19327); experiment: Binding affinity was determined against 5-hydroxytryptamine 1A receptor using […]
T1 sequence (P19327 whole entry): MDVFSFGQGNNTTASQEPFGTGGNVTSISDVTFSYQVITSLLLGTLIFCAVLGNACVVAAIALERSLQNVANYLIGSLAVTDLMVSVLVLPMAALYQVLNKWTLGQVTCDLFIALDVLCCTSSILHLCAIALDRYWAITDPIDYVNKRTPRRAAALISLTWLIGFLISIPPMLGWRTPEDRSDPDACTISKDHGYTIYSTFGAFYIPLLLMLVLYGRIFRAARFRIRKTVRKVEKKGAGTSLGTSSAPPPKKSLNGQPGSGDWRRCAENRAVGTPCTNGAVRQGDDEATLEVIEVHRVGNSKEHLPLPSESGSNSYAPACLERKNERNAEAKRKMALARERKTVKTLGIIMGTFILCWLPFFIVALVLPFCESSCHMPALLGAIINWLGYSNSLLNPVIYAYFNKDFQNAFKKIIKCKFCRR

[2] = Stability half-life at pH-2; stable; format: physicochemical
Method in brief: (§1)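 Half-life measured in solution at pH 2, about 3 × 10⁻³ M compound in citric acid–phosphate buffer at 22 °C.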

Rattus norvegicus [3] = experiment: Conditioned avoidance response activity was determined by the ability to block the conditioned avoidance of a foot shock at 15 mg/kg(ip); format: functional
Method in brief: (§2)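 Male Fischer 344 rats (300–500 g) trained on a discrete-trial single-lever task, pressing the lever to avoid an impending shock; block of responding read at time of peak effect. Escape loss = percent of animals failing to escape the shock; >20% escape loss with CAR inhibition taken as potential for sedation.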

Rattus norvegicus [4] = experiment: Percentage of animals failing to escape shock was measured, affording a rough index for nonspecific sedation at 5 mg/kg(ip)
[5] = Stability half-life at pH-2; format: physicochemical; method in brief: as §1
Rattus norvegicus [6] = experiment: Conditioned avoidance response activity was determined by the ability to block the conditioned avoidance of a foot shock at 5 mg/kg(ip); format: functional; method in brief: as §2
Rattus norvegicus [7] = experiment: Conditioned avoidance response activity was determined by the ability to block the conditioned avoidance of a foot shock (ip); format: functional
Method in brief: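 Male Fischer 344 rats (300–500 g) were trained on a single-lever discrete-trial task in which a lever press avoids an impending shock. Block of avoidance was scored at the time of peak effect. […] The percentage of rats failing to escape the shock (escape loss) was also recorded.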

Rattus norvegicus [8] = experiment: Percentage of animals failing to escape the shock was measured and affords a rough index for nonspecific sedation at 5 mg/kg(ip)(>20% esc loss = potential for sedation); format: functional; method in brief: as §2

| Ki [1] | T1/2 [2] | half-life [5] | SMILES | inhibition in vivo at 15 mg/kg (Rattus norvegicus [3]) | Esc loss (Rattus norvegicus [4]) | inhibition in vivo at 5 mg/kg (Rattus norvegicus [6]) | ED50 (Rattus norvegicus [7]) | Esc loss (Rattus norvegicus [8]) |
| --- | --- | --- | --- | --- | --- | --- | --- | --- |
| 0.032 µM | Stable | – | COc1ccccc1N1CCN(Cc2ccc(CN3CCCCCCC3=O)o2)CC1.O=C(O)CCC(=O)O | 99% | 19% | – | – | – |
| 0.011 µM | – | 2.87 h | COc1ccccc1N1CCN(Cc2ccc(CN(C)S(C)(=O)=O)n2C)CC1.O=C(O)CCC(=O)O | – | 4% | 23% | – | – |
| 0.057 µM | – | 72.4 h | CNC(=O)c1ccc(CN2CCN(c3ccccc3OC(C)C)CC2)n1C.O=C(O)CCC(=O)O | – | 0% | 15% | – | – |
| 0.048 µM | – | 382 h | CC(C)NC(=O)c1ccc(CN2CCN(c3ccccc3OC(C)C)CC2)n1C.O=C(O)CCC(=O)O | – | 0% | 1% | – | – |
| 0.248 µM | Stable | – | CNC(=O)c1ccc(CN2CCN(c3ccccc3OC)CC2)n1C.O=C(O)CCC(=O)O | – | 0% | 22% | – | – |
| 0.012 µM | Stable | – | CC(C)Oc1ccccc1N1CCN(CCc2ccc(C(=O)C(=O)N3CCCCCC3)n2C)CC1.O=C(O)CCC(=O)O | – | 0% | 1% | – | – |
| 0.0023 µM | Stable | – | CC(C)Oc1ccccc1N1CCN(CCc2ccc(C(=O)C(=O)N3CCCCC3)n2C)CC1.O=C(O)CCC(=O)O | – | 1% | 16% | – | – |
| 0.051 µM | – | 10.5 h | CC(C)Oc1ccccc1N1CCN(Cc2ccc(CN3CCCCCC3=O)o2)CC1.O=C(O)CCC(=O)O | 83% | 1% | – | – | – |
| 0.0014 µM | Stable | – | COc1ccccc1N1CCN(CCc2ccc(CN3CCCCC3=O)n2C)CC1.O=C(O)CCC(=O)O | – | 4% | 23% | – | – |
| 0.039 µM | – | 2.17 h | COc1ccccc1N1CCN(Cc2ccc(CN(C)S(=O)(=O)C(C)C)n2C)CC1.O=C(O)CCC(=O)O | – | 0% | 6% | – | – |
| 0.018 µM | – | 2.5 h | CCCCS(=O)(=O)N(C)Cc1ccc(CN2CCN(c3ccccc3OC(C)C)CC2)n1C.O=C(O)CCC(=O)O | – | 0% | 2% | – | – |
| 0.029 µM | Stable | – | CC(C)Oc1ccccc1N1CCN(Cc2ccc(CN3CCCCCCC3=O)o2)CC1.O=C(O)CCC(=O)O | 76% | 1% | – | – | – |
| 0.0015 µM | Stable | – | CC(C)Oc1ccccc1N1CCN(CCc2ccc(CN3CCCCC3=O)n2C)CC1.O=C(O)CCC(=O)O | – | 19% | 82% | – | – |
| 0.0057 µM | – | – | CC(C)Oc1ccccc1N1CCN(Cc2ccc(CN(C)S(=O)(=O)C(C)C)n2C)CC1.O=C(O)CCC(=O)O | 0% | 0% | – | – | – |
| 0.00084 µM | – | 1.07 h | CC(C)Oc1ccccc1N1CCN(Cc2ccc(CN(C)C(=O)C(C)C)n2C)CC1.O=C(O)CCC(=O)O | – | 0% | 3% | – | – |
| 0.0071 µM | – | 3.7 h | CCCCS(=O)(=O)N(C)Cc1ccc(CN2CCN(c3ccccc3OC)CC2)n1C.O=C(O)CCC(=O)O | – | 1% | 7% | – | – |
| 0.038 µM | – | – | COc1ccccc1N1CCN(Cc2ccc(CN3CCCCC3=O)o2)CC1.O=C(O)CCC(=O)O | 10% | 0% | – | – | – |
| 0.021 µM | Stable | – | CC(C)Oc1ccccc1N1CCN(Cc2ccc(CN3CCCCC3=O)o2)CC1.O=C(O)CCC(=O)O | – | 0% | 46% | – | – |
| 0.0094 µM | – | 85 h | CC(C)Oc1ccccc1N1CCN(CCc2ccc(C(=O)C(=O)N3CCOCC3)n2C)CC1.O=C(O)CCC(=O)O | – | 0% | 2% | – | – |
| 0.012 µM | – | 1.17 h | CC(=O)N(C)Cc1ccc(CN2CCN(c3ccccc3OC(C)C)CC2)n1C.O=C(O)CCC(=O)O | – | 2% | 63% | – | – |
| 0.027 µM | – | – | COc1ccccc1N1CCN(Cc2ccc(CN3CCCCCC3=O)o2)CC1.O=C(O)CCC(=O)O | 93% | 11% | – | – | – |
| – | – | – | CCCN(Cc1ccc(CN2CCN(c3ccccc3OC)CC2)n1C)S(=O)(=O)c1ccccc1 | 0% | 0% | – | – | – |
| 0.0019 µM | – | – | COc1ccccc1N1CCN(Cc2ccc(CN3C(=O)c4ccccc4C3=O)o2)CC1 | 3% | 0% | – | – | – |
| 0.12 µM | – | 60.9 h | CC(C)Oc1ccccc1N1CCN(CC2CC(CO)=NO2)CC1 (stereo not drawn) | – | 26% | 96% | – | – |
| 0.094 µM | – | 18.3 h | CC(C)Oc1ccccc1N1CCN(Cc2cc(CN3CCCCC3=O)no2)CC1.Cl | – | 0% | 0% | – | – |
| – | – | < 0.117 h | COc1ccccc1N1CCN(Cc2ccc(CCN3CCCCC3=O)n2C)CC1.Cl | – | 9% | 75% | – | – |
| – | – | – | CC(C)Oc1ccccc1N1CCN(Cc2ccc(C(=O)N3CCCCC3)n2C)CC1.Cl | 56% | 5% | – | – | – |
| 0.829 µM | – | 70.3 h | CC(C)Oc1ccccc1N1CCN(Cc2cccc(CN3CCCCC3=O)n2)CC1.Cl | – | 15% | 85% | – | – |
| – | – | – | O=C1CC2(CCCC2)CC(=O)N1CCCCN1CCN(c2ncccn2)CC1 [BUSPIRONE] | – | – | – | 4.5 mg/kg | – |
| – | – | 1.37 h | CC(C)Oc1ccccc1N1CCN(Cc2ccc(CN3CCCCC3=O)n2C)CC1 [RWJ-25730] | 98% | – | 87% | – | 8% |

From ChEMBL document CHEMBL1128321, “Piperazinylalkyl heterocycles as potential antipsychotic agents” (J Med Chem, 1995)
